Compound activity (PubChem BioAssay)
Shown is part of a subset that was picked to be rich in hits.
T cruzi repl: blocks replication of Trypanosoma cruzi. T. cruzi beta-gal in NIH3T3, luminescence, 90 h. inhibition, % (no concentration beside the values). 300,000 tested, 1.4% active. AID 1885;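 active means mean inhibition across valid replicates above about 55%, limit read from the data; inconclusive means mean below that limit but half or more replicates reach it; inactive means mean below it, under half of replicates reach it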;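 further: signal also drops with host cell toxicity which is not excluded here; 0% = plate median of DMSO wells and 100% = zero luminescence signal; higher percent means less beta-gal luminescence so fewer parasites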
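System: Mouse NIH/3T3 fibroblasts infected with β-gal-expressing T. cruzi Tulahuen C4 | Quantity: NIH/3T3 cells, 5,000 per well | Reagent: 5000 reporter trypomastigotes per well | Dosing: Compound pinned at 50 nL/well, DMSO | Schedule: 3 h host attachment, then at least 90 h co-culture | Detection: GalScreen luminescence, 60 min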
L major viab: Leishmania major promastigote growth inhibition; Leishmania major promastigotes, resazurin fluorescence viability; inhibition, % at 10 µM; 200,000 tested, 9% active; in the data active means inhibition above about 50%;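 further: promastigotes grown with compound for 44 hours at 28 °C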
Calb FLC: affects C. albicans growth with fluconazole; AID 1979; 300,000 tested, 0.57% active; growth inhibition, % (concentration not given with the values); C. albicans CaCi-2 + fluconazole, Alamar Blue growth, 48 h;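 active means growth inhibition above about 58% in most replicates, limit read from the data, passing the limit was not always enough; inconclusive means exactly half the replicates above a set limit; inactive means most replicates below a set limit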;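 further: all wells also contain fluconazole at 8 µg/ml as a sub-toxic cotreatment; 0% = median of DMSO wells and 100% = median of geldanamycin control wells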
NALP1 yeast inh: inhibitors of NALP1 inflammasome in yeast; S. cerevisiae NALP1/ASC/caspase-1 growth, X-gal OD620, 72 h; 280,000 tested, 0.61% active; AID 2071; inhibition, % at 10 µM; in the data active means inhibition mostly above about 24%, no sharp cut-off; inactive means mostly below about 32%
NALP3 yeast inh: blocks the NALP3 inflammasome reconstituted in yeast | Yeast reconstituted NLRP3/ASC/caspase-1, beta-gal luminescence, 24 h | inhibition, % at 10 µM | 330,000 tested, 0.39% active;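 active means inhibition of 50% or more; inactive means inhibition below 50%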;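 further: plate controls were induced DMSO wells for no effect and uninduced yeast grown without galactose for full effect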
PolyA inh: inhibitors of polyadenylation in S. cerevisiae; S. cerevisiae SKY197-pL101 polyadenylation reporter, beta-gal luminescence; efflux-impaired pdr1/pdr3 knockout yeast; score 100 = 6 SD above DMSO; activity score, % at 12 µM; 300,000 tested, 0.02% active;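 active means lowest replicate activity score at least 50, where 100 means six control SD above control mean; inconclusive means lowest score under 50 but half or more replicates reach 50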;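 further: yeast exposed to compound for 9 h at 30 °C; higher score means more reporter readthrough which indicates perturbed polyadenylation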
The depositor's hits bear a star; ? = inconclusive; . = no result given.

SMILES | T cruzi repl | L major viab | Calb FLC | NALP1 yeast inh | NALP3 yeast inh | PolyA inh
O=C(CNc1ccccc1)N/N=C/c1cn(-c2ccccc2)nc1-c1ccccc1 | 19 | 69* | 37 | . | 7 | 2
O=C(c1ccccc1)N1CCN(c2ncnc3sc4c(c23)CCC4)CC1 | -25 | 63* | 2 | 38 | 7 | -14
CC(C)(C)OC(=O)N1CCC(CNC(=O)c2cccs2)CC1 | -3 | . | -3 | . | 30 | -2
Clc1ccc(-c2nc(NCCN3CCOCC3)c3ccccc3n2)cc1 | 25 | 62* | 26 | 18 | 21 | -1
O=C(Nc1ccccc1N1CCN(c2ccc(F)cc2)CC1)C12CC3CC(CC(C3)C1)C2 | 34 | 100* | -16 | -45 | -9 | -5
COc1ccccc1NC(=O)CNC(=O)c1ccc([N+](=O)[O-])cc1 | 5 | -3 | 1 | -6 | 8 | 10
COc1cc(CNCCc2c[nH]c3ccccc23)ccc1OCc1ccccc1F | 55* | 98* | 0 | 23 | 19 | 5
O=c1[nH][nH]c(C(F)(F)F)c1/C=N/N1CCOCC1 | -9 | -4 | -9 | 3 | -1 | 25
COc1cc2c(cc1NC(=O)CSc1nnc(Cc3cccs3)n1C)oc1ccccc12 | 21 | 19 | -11 | 34 | 13 | -11
Cc1oc(-c2ccc(Cl)cc2)nc1CS(=O)CC(=O)NCCCN1CCN(Cc2ccccc2)CC1 (stereo not given) | 5 | . | 22 | 11 | 4 | -6
O=C(Nc1ccc(OCc2ccccc2)cc1)c1ccccc1 | 4 | -7 | -22 | -6 | 12 | 12
O=C(Nc1nc(-c2ccccc2)cs1)c1cccc([N+](=O)[O-])c1 | 55* | 4 | -32 | 19 | 10 | -12
OC(CNCCC1C=Nc2ccccc21)Cn1c2ccc(Cl)cc2c2cc(Cl)ccc21 (stereo not given) | ? | 100* | 99* | 101* | . | -10
COc1cccc(NC(=O)C23CCC(C)(C(=O)O2)C3(C)C)c1 (stereo not given) | -1 | -3 | -3 | 39* | 1 | 9
O=C1Nc2ccccc2/C1=C/c1cccnc1 | -29 | 78* | -5 | 5 | -2 | -9
Cc1nn(-c2ccccc2)c(N2CCCC2)c1/C=N/n1cnc2scc(-c3ccccc3)c2c1=O | 36 | 56* | ? | 12 | -4 | -6
O=C(CNC(=O)c1ccc(Cl)cc1)NCC(F)(F)F | -12 | 55* | 4 | 23 | 24 | 0
Cc1ccc(C(=O)C[n+]2ccc(Cc3ccccc3)cc2)cc1 | 12 | 86* | 7 | -12 | 10 | 2
CC1(C)Cc2c(cnn2-c2ccccc2)-c2c1c1ccccc1n2CC(O)CCl (stereo not given) | 15 | 100* | 23 | 6 | 12 | 3
O=C(c1ccc(SCc2cccc(Br)c2)c([N+](=O)[O-])c1)N1CCN(c2ccccn2)CC1 | 58* | 47 | 27 | -3 | 5 | -1
O=S(=O)(c1ccc2c(c1)OCCO2)N1CCN(c2ncnc3sccc23)CC1 | -65 | 60* | ? | -12 | 27 | -6
Cc1nc2ccc(NC(=O)c3ccc(S(=O)(=O)N(C)c4ccccc4)cc3)cc2s1 | 26 | 99* | -13 | 29 | 11 | -24
COC(=O)[C@H](Cc1ccccc1)NC(=O)NCc1cccs1 | -2 | 7 | 31 | 18 | 0 | 18
O=C(Nc1cccc(NC(=O)c2ccc(-c3cccc(Br)c3)o2)c1)c1ccco1 | 55* | 60* | 10 | 4 | 17 | 9
S=C(Nc1ccc(Cl)cc1)N1CCN(Cc2ccccc2)CC1 | 0 | -4 | -24 | 6 | 27 | 6
SMILES | T cruzi repl | L major viab | Calb FLC | NALP1 yeast inh | NALP3 yeast inh | PolyA inh
CCOC(=O)c1c(C)n(-c2ccccc2)c2ccc(O)c(CN(C)C)c12 | 39 | 94* | 18 | 14 | 15 | -14
CCCCC(=O)NC(c1ccccc1)c1ccc2cccnc2c1O (stereo not given) | 57* | . | 89* | -5 | 8 | -8
CCOC(=O)C1CCC(CN(Cc2ccccc2C)S(=O)(=O)c2ccc([N+](=O)[O-])cc2)CC1 (stereo not given) | 37 | 86* | 6 | 36 | 29 | 4
CN1CCN(C(=S)NC(CC(=O)c2ccccc2)c2ccccc2)CC1 (stereo not given) | 7 | . | -2 | 22 | 12 | 15
O=C(COC(=O)C1COc2ccccc2O1)Nc1ccccc1OC(F)F (stereo not given) | . | . | . | . | 10 | .
C=CCSc1nnnn1-c1ccc(OC)cc1 | -13 | -3 | -4 | 8 | -2 | 5
CCc1nnc(NC(=O)CCC(=O)N2CCN(c3cccc(Cl)c3)CC2)s1 | 10 | . | 17 | 19 | -3 | 23
COC(=O)C(C)NC(=O)CNS(=O)(=O)c1ccc(F)cc1 (stereo not given) | -3 | -6 | -5 | 15 | 16 | 10
Cc1nc(N2CCN(Cc3ccccc3)CC2)nc2c1C(=O)CC(C)C2 (stereo not given) | 71* | 5 | -4 | 4 | -13 | -13
CCOC(=O)C1CCCN(C(=O)c2sc3nc(-c4ccc(OC)cc4)cn3c2C)C1 (stereo not given) | -8 | 100* | -3 | 11 | 10 | -4
COCCNCCOCCOc1ccc(Cl)c(C)c1 | 37 | 100* | -24 | 13 | 10 | 14
N#CCCN(Cc1ccccc1)C(=O)c1cccs1 | -10 | . | -2 | 8 | 4 | 1
c1ccc(C2c3[nH]c4ccccc4c3CCN2Cc2cccn2-c2ccccn2)nc1 (stereo not given) | 39 | . | 11 | -8 | -6 | -4
CCn1c(/N=C/c2ccccc2NS(=O)(=O)c2ccc(C)cc2)nc2ccccc21 | . | 85* | . | 42 | . | .
Cc1nc(-c2ccncc2)nc(NCCNc2ncccc2C(F)(F)F)c1Cl | 77* | . | -4 | . | 17 | -28
COc1cc(C(=O)NC(C)C2CC3CCC2C3)ccc1OC(F)F (stereo not given) | . | . | . | . | 7 | .
COc1ccccc1NC(=O)c1c(N=Cc2cccc([N+](=O)[O-])c2)cnn1C | 11 | . | 0 | 5 | -1 | -10
Cc1ccc(NC(=O)C(C)N2CCN(C)CC2)cc1S(=O)(=O)N1CCOCC1 (stereo not given) | . | . | . | . | 3 | .
CCOC(=O)C1CCCN(C(=O)c2cccc(S(=O)(=O)N(Cc3ccccc3)c3ccccc3OC)c2)C1 (stereo not given) | 56* | . | 2 | . | 14 | -1
CC(=O)Nc1ccc(NC(=O)CCN2C(=O)c3ccccc3C2=O)cc1 | -9 | . | 33 | 44* | -5 | -3
OCC1(Cc2ccccc2)CCCN(Cc2cnn(-c3ccccc3)c2)C1 (stereo not given) | 29 | 89* | -3 | -12 | 26 | 15
O=C1CC(N2C(=O)/C(=C/C=C/c3ccccc3)SC2=S)C(=O)N1c1ccccc1 (stereo not given) | 10 | 56* | 5 | 23 | 11 | -4
CC(O)CNc1nc(Cl)c(C#N)s1 (stereo not given) | -17 | -1 | 4 | 7 | -19 | -11
